Experiments:
[1] = molecular target: T1, Serine/threonine-protein kinase TBK1 (Homo sapiens, UniProt Q9UHD2); experiment: Inhibition of TBK1 in HEK293 cells after 4.5 hrs by ISRE-luciferase reporter gene assay in presence of poly I:C; assay type: cell-based
T1 sequence (Q9UHD2 whole entry): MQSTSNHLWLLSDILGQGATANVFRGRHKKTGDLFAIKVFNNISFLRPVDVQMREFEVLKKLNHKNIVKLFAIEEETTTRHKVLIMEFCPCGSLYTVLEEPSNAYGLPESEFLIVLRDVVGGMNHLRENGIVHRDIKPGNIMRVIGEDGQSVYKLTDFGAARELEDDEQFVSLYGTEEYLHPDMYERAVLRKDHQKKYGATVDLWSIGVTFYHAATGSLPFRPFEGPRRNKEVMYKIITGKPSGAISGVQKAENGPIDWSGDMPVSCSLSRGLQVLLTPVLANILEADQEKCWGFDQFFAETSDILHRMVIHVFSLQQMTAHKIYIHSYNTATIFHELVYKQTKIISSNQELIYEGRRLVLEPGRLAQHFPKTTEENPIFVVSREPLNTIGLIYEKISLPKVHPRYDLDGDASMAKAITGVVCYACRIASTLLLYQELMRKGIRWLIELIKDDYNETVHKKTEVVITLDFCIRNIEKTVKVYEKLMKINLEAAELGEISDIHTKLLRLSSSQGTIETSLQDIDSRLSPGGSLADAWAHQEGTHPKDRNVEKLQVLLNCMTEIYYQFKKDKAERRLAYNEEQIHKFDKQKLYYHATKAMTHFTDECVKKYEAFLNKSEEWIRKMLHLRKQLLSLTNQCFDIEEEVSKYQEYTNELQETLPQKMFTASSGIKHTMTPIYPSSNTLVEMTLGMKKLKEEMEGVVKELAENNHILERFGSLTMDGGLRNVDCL

[2] = molecular target: T2, Inhibitor of nuclear factor kappa-B kinase subunit epsilon (Homo sapiens, UniProt Q14164); experiment: Inhibition of IKK-epsilon (unknown origin) using 5FAM-AKELDQGSLCTpSFVGTLQ-NH2 as substrate by microfluidic mobility shift assay
T2 sequence (Q14164 whole entry): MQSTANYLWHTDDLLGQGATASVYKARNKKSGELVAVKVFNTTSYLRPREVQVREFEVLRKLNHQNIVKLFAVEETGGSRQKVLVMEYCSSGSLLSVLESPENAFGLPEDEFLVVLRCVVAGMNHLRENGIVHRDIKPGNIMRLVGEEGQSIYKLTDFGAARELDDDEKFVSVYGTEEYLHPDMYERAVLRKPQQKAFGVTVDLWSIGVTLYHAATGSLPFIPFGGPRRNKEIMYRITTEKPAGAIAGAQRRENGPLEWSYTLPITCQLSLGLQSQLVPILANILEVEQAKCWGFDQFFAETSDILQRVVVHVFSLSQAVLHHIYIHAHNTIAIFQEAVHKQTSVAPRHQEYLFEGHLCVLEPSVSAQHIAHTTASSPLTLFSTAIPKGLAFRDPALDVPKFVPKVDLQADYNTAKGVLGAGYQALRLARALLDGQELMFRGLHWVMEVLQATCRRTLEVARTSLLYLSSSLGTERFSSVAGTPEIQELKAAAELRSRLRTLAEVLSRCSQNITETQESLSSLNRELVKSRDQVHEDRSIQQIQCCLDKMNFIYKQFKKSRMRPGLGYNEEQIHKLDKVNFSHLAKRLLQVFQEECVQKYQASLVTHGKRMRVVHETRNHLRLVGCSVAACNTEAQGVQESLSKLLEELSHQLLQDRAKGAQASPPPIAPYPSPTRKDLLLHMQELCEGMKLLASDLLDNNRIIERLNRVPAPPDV
Outline: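 Recombinant IKK-ε (4 nM) in HEPES buffer with 1.5 µM 5FAM-labelled peptide substrate, ATP at its K_M, and 10 mM MgCl2. The 10-point titration used half-log serial dilutions. Reactions ran at room temperature for a set time, were quenched with EDTA-containing HEPES, and were read by microfluidic mobility shift. Percent inhibition came from the ratio of phosphorylated to total peptide.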

[3] = molecular target: T1, Serine/threonine-protein kinase TBK1; experiment: Inhibition of recombinant full-length TBK1 (unknown origin) using CK1tide as substrate by microfluidic mobility shift assay
Aurora kinase B = Aurora kinase B (Homo sapiens, UniProt Q96GD4); experiment: Inhibition of aurora B (unknown origin)
Chain of Aurora kinase B (Q96GD4 whole entry): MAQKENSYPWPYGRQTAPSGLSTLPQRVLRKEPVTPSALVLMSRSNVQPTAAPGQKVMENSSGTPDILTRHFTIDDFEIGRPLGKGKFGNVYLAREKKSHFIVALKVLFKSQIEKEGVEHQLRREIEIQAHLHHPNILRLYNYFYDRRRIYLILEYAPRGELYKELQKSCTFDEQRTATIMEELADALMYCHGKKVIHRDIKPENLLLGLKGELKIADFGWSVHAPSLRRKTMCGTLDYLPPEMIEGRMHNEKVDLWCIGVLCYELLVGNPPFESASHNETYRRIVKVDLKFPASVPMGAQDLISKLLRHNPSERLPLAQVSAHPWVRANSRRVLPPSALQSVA

[4] = molecular target: Cyclin-dependent kinase 2 (Homo sapiens, UniProt P24941); experiment: Inhibition of CDK2 (unknown origin)

Structure (SMILES) | IC50 [1] [nM] | IC50 [2] [nM] | IC50 [3] [nM] | IC50 (Aurora kinase B) [nM] | IC50 [4] [µM]
COc1ccc(-c2nc3cc(-c4cc(C(=O)O)cs4)cnc3[nH]2)cc1 | > 30000 | 395 | 129 | – | –
COCCNC(=O)c1cc(-c2cnc3[nH]c(-c4ccc(OC)cc4)nc3c2)cs1 | 170 | 412 | 98 | 1380 | > 30
COc1ccc(-c2nc3c(NCCCNC(=O)C4CCCC4)c(-c4nc(C(N)=O)cs4)cnc3[nH]2)cc1 | 7 | 42 | 9 | 284 | 1.45
COc1ccc(-c2nc3c(NCCCNC(=O)C4CCCC4)c(C(N)=S)cnc3[nH]2)cc1 | 165 | 448 | 46 | 889 | > 30
COc1cc2ncn(-c3cc(OCc4ccccc4S(C)(=O)=O)c(C#N)s3)c2cc1OC [GSK-319347A] | 72 | 469 | 93 | > 5320 | > 30
COc1ccc(-c2nc3cc(-c4csc(C(=O)NCC(C)(C)CO)c4)cnc3[nH]2)cc1 | 136 | 330 | 100 | 1680 | > 30
COc1ccc(-c2nc3ncc(-c4ccc(C(=O)O)s4)cc3[nH]2)cc1 | > 30000 | 867 | 256 | – | –
O=C(O)c1ccc(-c2cnc3nc(-c4ccc(OCCN5CCCCC5)cc4)[nH]c3c2)cc1 | – | – | 859 | – | –
CCC(C)CNC(=O)c1cc(-c2cnc3[nH]c(-c4ccc(OC)cc4)nc3c2)cs1 (stereo not given) | 89 | 1090 | 219 | 2820 | > 30
COc1ccc(-c2nc3cc(-c4csc(C(N)=O)c4)cnc3[nH]2)cc1 | 268 | 205 | 30 | 2300 | 0.984
CNc1c(-c2ccc(C(=O)O)cc2)cnc2nc(-c3ccc(OC)cc3)[nH]c12 | – | – | 1800 | – | –
COc1ccc(-c2nc3cc(-c4csc(C#N)c4)cnc3[nH]2)cc1 | – | > 30000 | > 30000 | – | –
COc1ccc(-c2nc3c(OCCCNC(=O)C4CCCC4)c(-c4csc(C(=O)O)c4)cnc3[nH]2)cc1 | > 3000 | 1100 | 460 | 1300 | > 30
COc1ccc(-c2nc3cc(-c4csc(C(C)=O)c4)cnc3[nH]2)cc1 | 1780 | 6750 | 650 | 12100 | > 30
COc1ccc(-c2nc3ncc(-c4csc(C(=O)O)c4)cc3[nH]2)cc1 | > 30000 | 114 | 49 | – | –
COc1ccc(-c2nc3ncc(-c4cc(C(=O)O)co4)cc3[nH]2)cc1 | > 30000 | 11600 | 1050 | – | –
COc1ccc(-c2nc3c(OCCCNC(=O)C4CCCC4)c(Br)cnc3[nH]2)cc1 | – | > 30000 | 759 | 156 | > 30
COc1ccc(-c2nc3c(NCCCNC(=O)C4CCCC4)c(-c4nc(C(=O)O)cs4)cnc3[nH]2)cc1 | 2170 | 158 | 36 | 299 | 13.6
CNc1c(-c2ccc(C(=O)O)s2)cnc2[nH]c(-c3ccc(OC)cc3)nc12 | – | 3300 | 1040 | – | –
COc1ccc(-c2nc3c(NCCCNC(=O)C4CCCC4)c(-c4nc(C(=O)NCC(C)C)cs4)cnc3[nH]2)cc1 | 128 | 3230 | 388 | 2470 | > 30
CNC(=O)c1cc(-c2cnc3nc(-c4ccc(OC)cc4)[nH]c3c2)cs1 | 851 | 2560 | 203 | – | –
